Laboratory results reported in ChEMBL document CHEMBL3046679, “Design, synthesis, and biological activities of arylmethylamine substituted chlorotriazine and methylthiotriazine compounds” (J Agric Food Chem, 2011).
The source made the active and inactive calls. The rule behind the calls is not given here.

Experiments:
[1] = system: Puccinia triticina; experiment: Fungicidal activity against Puccinia triticina assessed as inhibition of disease development in compound treated leaf pieces at 200 ppm relative to untreated control (wheat-curative); type: functional
In short: (§1)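 Curative wheat leaf-piece test against Puccinia triticina. Leaf pieces inoculated with spores first, then treated with formulated compound at 200, 60 or 20 ppm. Disease scored 3–9 days after inoculation as percent inhibition versus untreated controls. Values are the mean across replicates.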

[2] = system: Zymoseptoria tritici; experiment: Fungicidal activity against Zymoseptoria tritici assessed as inhibition of mycelia growth at 100 ppm; type: functional, organism-based
[3] = system: Botrytis cinerea; experiment: Fungicidal activity against Botryotinia fuckeliana assessed as inhibition of mycelia growth at 2 ppm; type: functional, organism-based
In short: (§2)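 Mycelial growth test in 96-well plates: compound incorporated into artificial growth medium at 2 ppm, two replicates per rate. Each well scored 99 for complete, 55 for partial or 0 for no inhibition. Values are the mean across replicates; azoxystrobin and prochloraz used as positive controls.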

[4] = system: Fusarium graminearum; experiment: Fungicidal activity against Fusarium graminearum assessed as inhibition of mycelia growth at 2 ppm; type: functional, organism-based; in short: as §2
[5] = system: Alternaria solani; experiment: Fungicidal activity against Alternaria solani assessed as inhibition of mycelia growth at 2 ppm; type: functional, organism-based; in short: as §2
[6] = system: Pythium dissimile; experiment: Fungicidal activity against Pythium dissimile assessed as inhibition of mycelia growth at 2 ppm; type: functional, organism-based; in short: as §2
[7] = system: Digitaria sanguinalis; experiment: Herbicidal activity against Digitaria sanguinalis (hairy crabgrass) assessed as growth inhibition at 1 kg/ha preemergence treatment by glasshouse test; type: functional; details: pre-emergence, read-out: GI
In short: (§3)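 Glasshouse screen with pre- or postemergence application at 1.0 kg/ha. Result given as percent inhibition of plant growth; norflurazon and glyphosate used as controls.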

[8] = system: Stellaria media; experiment: Herbicidal activity against Stellaria media assessed as growth inhibition at 1 kg/ha preemergence treatment by glasshouse test; type: functional; details: pre-emergence, read-out: GI; in short: as §3
[9] = system: Lolium perenne; experiment: Herbicidal activity against Lolium perenne (perennial ryegrass) assessed as growth inhibition at 1 kg/ha preemergence treatment by glasshouse test; type: functional; details: pre-emergence, read-out: GI; in short: as §3
[10] = system: Amaranthus retroflexus; experiment: Herbicidal activity against Amaranthus retroflexus assessed as growth inhibition at 1 kg/ha preemergence treatment by glasshouse test; type: functional; details: pre-emergence, read-out: GI; in short: as §3
[11] = system: Digitaria sanguinalis; experiment: Herbicidal activity against Digitaria sanguinalis (hairy crabgrass) assessed as growth inhibition at 1 kg/ha postemergence treatment by glasshouse test; type: functional; details: post-emergence, read-out: GI; in short: as §3
[12] = system: Stellaria media; experiment: Herbicidal activity against Stellaria media assessed as growth inhibition at 1 kg/ha postemergence treatment by glasshouse test; type: functional; details: post-emergence, read-out: GI; in short: as §3
[13] = system: Lolium perenne; experiment: Herbicidal activity against Lolium perenne (perennial ryegrass) assessed as growth inhibition at 1 kg/ha postemergence treatment by glasshouse test; type: functional; details: post-emergence, read-out: GI; in short: as §3
[14] = system: Amaranthus retroflexus; experiment: Herbicidal activity against Amaranthus retroflexus assessed as growth inhibition at 1 kg/ha postemergence treatment by glasshouse test; type: functional; details: post-emergence, read-out: GI; in short: as §3
[15] = system: Poa annua; experiment: Herbicidal activity against Poa annua assessed as growth inhibition at 32 ppm by 96-well plate test; type: functional; details: read-out: GI
In short: (§4)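 96-well plate herbicide screen: Arabidopsis thaliana at 10 ppm and Poa annua at 32 ppm, two replicates. Plates incubated seven days in a controlled-environment cabinet. Each replicate scored 0 (no visible effect) or 99 (herbicidal effect); values are the mean of the two. Atrazine used as reference.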

[16] = system: Arabidopsis thaliana; experiment: Herbicidal activity against Arabidopsis thaliana assessed as growth inhibition at 10 ppm by 96-well plate test; type: functional; details: read-out: GI; in short: as §4
[17] = system: Echinochloa crus-galli; experiment: Herbicidal activity against Echinochloa crus-galli (barnyard grass) at 1.5 kg/ha postemergence treatment measured after 10 days by glasshouse test; type: functional; details: post-emergence, 240 h
In short: (§5)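 Glasshouse pre/postemergence test, each treatment in triplicate. Above-ground fresh weight measured 10 days after treatment. Result expressed as percent inhibition versus control, from 0 (no control) to 100 (complete control); glyphosate used as positive control.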

[18] = system: Brassica napus; experiment: Herbicidal activity against Brassica napus (oilseed rape) at 1.5 kg/ha postemergence treatment measured after 10 days by glasshouse test; type: functional; details: post-emergence, 240 h; in short: as §5
[19] = system: Echinochloa crus-galli; experiment: Herbicidal activity against Echinochloa crus-galli (barnyard grass) at 1.5 kg/ha preemergence treatment measured after 10 days by glasshouse test; type: functional; details: pre-emergence, 240 h; in short: as §5
[20] = system: Alternaria solani; experiment: Fungicidal activity against Alternaria solani assessed as inhibition of disease development in compound treated leaf pieces at 20 ppm relative to untreated control (tomato-preventative); type: functional
In short: (§6)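 Preventative leaf-piece test on host tissue (tomato, vine, wheat or barley). Formulated compound applied at 200, 60 and 20 ppm before spore inoculation. Disease scored 3–9 days after inoculation, depending on the pathogen, as percent inhibition of disease development versus untreated controls. Values are the mean across replicates.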

[21] = system: Pyrenophora teres; experiment: Fungicidal activity against Pyrenophora teres assessed as inhibition of disease development in compound treated leaf pieces at 20 ppm relative to untreated control (barley-preventative); type: functional; in short: as §6
[22] = system: Parastagonospora nodorum; experiment: Fungicidal activity against Phaeosphaeria nodorum assessed as inhibition of disease development in compound treated leaf pieces at 20 ppm relative to untreated control (wheat preventative); type: functional; in short: as §6
[23] = system: Puccinia triticina; experiment: Fungicidal activity against Puccinia triticina assessed as inhibition of disease development in compound treated leaf pieces at 20 ppm relative to untreated control (wheat-curative); type: functional; in short: as §1
[24] = system: Puccinia triticina; experiment: Fungicidal activity against Puccinia triticina assessed as inhibition of disease development in compound treated leaf pieces at 20 ppm relative to untreated control (wheat-preventative); type: functional; in short: as §6
[25] = system: Alternaria solani; experiment: Fungicidal activity against Alternaria solani assessed as inhibition of disease development in compound treated leaf pieces at 60 ppm relative to untreated control (tomato-preventative); type: functional; in short: as §6
[26] = system: Parastagonospora nodorum; experiment: Fungicidal activity against Phaeosphaeria nodorum assessed as inhibition of disease development in compound treated leaf pieces at 60 ppm relative to untreated control (wheat preventative); type: functional; in short: as §6
[27] = system: Puccinia triticina; experiment: Fungicidal activity against Puccinia triticina assessed as inhibition of disease development in compound treated leaf pieces at 60 ppm relative to untreated control (wheat-curative); type: functional; in short: as §1
[28] = system: Puccinia triticina; experiment: Fungicidal activity against Puccinia triticina assessed as inhibition of disease development in compound treated leaf pieces at 60 ppm relative to untreated control (wheat-preventative); type: functional; in short: as §6
[29] = system: Blumeria graminis f. sp. tritici; experiment: Fungicidal activity against Blumeria graminis f. sp. tritici assessed as inhibition of disease development in compound treated leaf pieces at 60 ppm relative to untreated control (wheat-preventative); type: functional
[30] = system: Plasmopara viticola; experiment: Fungicidal activity against Plasmopara viticola assessed as inhibition of disease development in compound treated leaf pieces at 60 ppm relative to untreated control (grapevine-preventative); type: functional; in short: as §6
[31] = system: Pyrenophora teres; experiment: Fungicidal activity against Pyrenophora teres assessed as inhibition of disease development in compound treated leaf pieces at 200 ppm relative to untreated control (barley-preventative); type: functional; in short: as §6
[32] = system: Parastagonospora nodorum; experiment: Fungicidal activity against Phaeosphaeria nodorum assessed as inhibition of disease development in compound treated leaf pieces at 200 ppm relative to untreated control (wheat preventative); type: functional
In short: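 Wheat leaf pieces treated with formulated compound (200, 60 and 20 ppm) before inoculation with pathogen spores. Disease development assessed 3–9 days after inoculation, depending on the assay. Scored as percent inhibition relative to untreated controls; value is the mean across replicates.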

[33] = system: Heliothis virescens; experiment: Insecticidal activity against Lepidoptera Heliothis virescens (tobacco budworm) assessed as mortality at 1000 ppm by leaf-disk assay; type: functional, organism-based
In short: (§7)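 Leaf-disk assay at 1000 ppm, three replicates. Plates kept 5–9 days in controlled-environment cabinets. Mortality judged against untreated wells: 99 for significant mortality, 0 otherwise. Values are the mean of three; thiamethoxam and indoxacarb used as positive controls.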

[34] = system: Aphididae; experiment: Insecticidal activity against Aphididae (aphids) assessed as mortality at 1000 ppm by leaf-disk assay; type: functional, organism-based; in short: as §7

CC(C)Nc1nc(Cl)nc(NCc2ccc(F)cc2)n1
inhibition at 200 ppm [1]: 100%
inhibition [2]: Active
inhibition [3]: Active
inhibition [4]: inactive
inhibition [5]: inactive
inhibition [6]: inactive
inhibition of growth at 1000 g/ha [7]: 70%
inhibition of growth at 1000 g/ha [8]: 90%
inhibition of growth at 1000 g/ha [9]: 30%
inhibition of growth at 1000 g/ha [10]: 100%
inhibition of growth at 1000 g/ha [11]: 0%
inhibition of growth at 1000 g/ha [12]: 90%
inhibition of growth at 1000 g/ha [13]: 50%
inhibition of growth at 1000 g/ha [14]: 100%
inhibition of growth at 32 ppm [15]: 0%
inhibition of growth at 10 ppm [16]: 99%
inhibition at 1500 g/ha [17]: 75.7%
inhibition at 1500 g/ha [18]: 100%
inhibition at 1500 g/ha [19]: 2.1%
inhibition at 20 ppm [20]: 0%
inhibition at 20 ppm [21]: 0%
inhibition at 20 ppm [22]: 0%
inhibition at 20 ppm [23]: 20%
inhibition at 20 ppm [24]: 0%
inhibition at 60 ppm [25]: 0%
inhibition at 60 ppm [26]: 20%
inhibition at 60 ppm [27]: 100%
inhibition at 60 ppm [28]: 20%
inhibition at 60 ppm [29]: 20%
inhibition at 60 ppm [30]: 20%
inhibition at 200 ppm [31]: 0%
inhibition at 200 ppm [32]: 70%
mortality [33]: inactive
mortality [34]: inactive
